Assay [1] has as its target Kappa-type opioid receptor (Homo sapiens, UniProt P41145). As to the kind of experiment: biochemical. It is filed as cell-based, HEK293.
Assay [2] concerns the target Mu-type opioid receptor (Rattus norvegicus, UniProt P33535). As to the kind of experiment: Inhibition of [3H]DAMGO binding to rat Opioid receptor mu 1. The essentials:
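Rat brain crude membranes (homogenized in 50 mM Tris HCl pH 7.4, kept on ice) incubated with 1.5 nM [3H]DAMGO for 90 min at 22 °C. Nonspecific binding defined with naltrexone. Terminated by rapid filtration, bound radioactivity counted by scintillation. Mean of at least three independent assays.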

Assay [3] concerns the target Delta-type opioid receptor (Homo sapiens, UniProt P41143). As to the kind of experiment: Inhibition of [3H]naltrindole binding to human Opioid receptor delta 1 in CHO cells. It is filed as cell-based. In outline: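 Membranes from CHO cells expressing human delta opioid receptor (homogenized in 50 mM Tris HCl pH 7.4, 1 mM EGTA; stored frozen at 0.8 mg/mL) incubated with 0.5 nM [3H]naltrindole, 90 min at 37 °C. Nonspecific binding defined with unlabelled naltrindole. Filtration, scintillation counting; mean of at least three independent assays.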

Sequence of Delta-type opioid receptor (P41143 whole entry): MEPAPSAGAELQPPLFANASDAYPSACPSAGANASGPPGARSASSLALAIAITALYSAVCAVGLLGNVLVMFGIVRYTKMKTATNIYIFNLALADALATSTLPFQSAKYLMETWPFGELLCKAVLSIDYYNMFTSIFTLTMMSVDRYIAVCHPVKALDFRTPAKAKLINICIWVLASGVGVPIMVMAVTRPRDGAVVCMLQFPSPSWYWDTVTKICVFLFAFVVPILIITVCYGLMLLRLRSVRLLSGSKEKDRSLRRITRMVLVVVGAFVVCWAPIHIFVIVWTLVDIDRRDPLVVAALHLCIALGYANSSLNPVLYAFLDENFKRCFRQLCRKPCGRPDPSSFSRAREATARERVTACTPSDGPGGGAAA
Sequence of Mu-type opioid receptor (P33535 whole entry): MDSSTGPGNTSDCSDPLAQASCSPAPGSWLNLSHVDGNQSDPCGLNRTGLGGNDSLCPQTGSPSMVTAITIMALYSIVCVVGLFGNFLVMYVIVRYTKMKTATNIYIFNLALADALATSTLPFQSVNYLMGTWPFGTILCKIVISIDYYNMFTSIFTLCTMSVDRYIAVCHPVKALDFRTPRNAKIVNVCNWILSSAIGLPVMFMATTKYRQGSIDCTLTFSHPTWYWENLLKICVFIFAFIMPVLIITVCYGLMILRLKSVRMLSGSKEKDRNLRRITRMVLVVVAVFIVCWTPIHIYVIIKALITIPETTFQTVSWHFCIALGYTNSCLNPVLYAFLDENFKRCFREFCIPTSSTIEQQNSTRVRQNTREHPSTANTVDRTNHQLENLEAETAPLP
Sequence of Kappa-type opioid receptor (P41145 whole entry): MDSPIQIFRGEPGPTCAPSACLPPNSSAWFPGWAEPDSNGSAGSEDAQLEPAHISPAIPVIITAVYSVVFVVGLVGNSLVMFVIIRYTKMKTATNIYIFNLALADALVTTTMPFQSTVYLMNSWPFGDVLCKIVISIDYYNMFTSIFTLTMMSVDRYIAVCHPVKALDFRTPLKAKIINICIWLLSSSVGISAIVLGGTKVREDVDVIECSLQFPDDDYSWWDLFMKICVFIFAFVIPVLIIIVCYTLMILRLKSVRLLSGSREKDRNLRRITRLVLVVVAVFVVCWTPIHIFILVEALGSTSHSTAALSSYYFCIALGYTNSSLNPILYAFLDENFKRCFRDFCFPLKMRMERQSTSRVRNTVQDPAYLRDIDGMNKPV

As to `CNC(c1cccc(O)c1)C(C)(C)C(=O)NCc1ccccc1` (stereo not drawn), the values for the Ki in assay [1], in assay [2] and in assay [3] were 5 nM, 8.7 nM and over 10000 nM, respectively.
The corresponding values for `CNC(c1ccccc1)C(C)(C)C(=O)NCCc1ccccc1` (stereo not drawn) are 49 nM, 13 nM and over 10000 nM.
For `CNC(c1ccccc1)C(C)(C)C(=O)NCC1CCCCC1` (stereo not drawn), the Ki (usually a measure of affinity in units of concentration, obtained from inhibition or displacement) in assay [1] is 1.2 nM; in assay [2] it was 85 nM; in assay [3] it was over 10000 nM.
The corresponding values for `CNC(c1ccccc1)C(C)(C)C(=O)NCc1ccccc1` (stereo not drawn) are 467 nM, 95 nM and over 10000 nM.
Consider `CNC(c1cccc(O)c1)C(C)(C)C(=O)NCCc1ccccc1` (stereo not drawn), for which the Ki turned out to be 6.3 nM in assay [1], 1.4 nM in assay [2] and 176 nM in assay [3].
On to `CCCCN(C)C(c1cccc(O)c1)C(C)(C)C(=O)NCCc1ccccc1` (stereo not drawn), for which the Ki is 75 nM in assay [1], 26 nM in assay [2] and over 10000 nM in assay [3].
For the compound `CNC(c1cccc(O)c1)C(C)(C)C(=O)NCc1cccc2ccccc12` (stereo not drawn), the Ki turned out to be 1.3 nM in assay [1], 1.4 nM in assay [2] and 163 nM in assay [3].
Turning to `CNC(c1cccc(O)c1)C(C)(C)C(=O)NCC1CC1` (stereo not drawn), the results for the Ki in assay [1], in assay [2] and in assay [3] were 75 nM, 364 nM and 781 nM, respectively.
With `CNC(c1cccc(O)c1)C(C)(C)C(=O)NCC1CCCCC1` (stereo not drawn), the Ki in assay [1] was determined as 5.7 nM; in assay [2], 4.4 nM; in assay [3], 881 nM.
Turning to `CNC(c1cccc(O)c1)C(C)(C)C(=O)NCCCc1ccccc1` (stereo not drawn), the values for the Ki in assay [1], in assay [2] and in assay [3] were 3.6 nM, 12 nM and over 10000 nM, respectively.
In the case of `CN(CC1CC1)C(c1cccc(O)c1)C(C)(C)C(=O)NCCc1ccccc1` (stereo not drawn), the Ki in assay [1] is 2.9 nM; in assay [2], 28 nM; in assay [3], 710 nM.

The record behind these values is ChEMBL document CHEMBL1133419, “Design, synthesis and biological evaluation of 3-amino-3-phenylpropionamide derivatives as novel mu opioid receptor ligands” (Bioorg Med Chem Lett, 2000).
